This passage reports IC50 results from ChEMBL document CHEMBL1134624, “Potent and selective ET-A antagonists. 1. Syntheses and structure-activity relationships of N-(6-(2-(aryloxy)ethoxy)-4-pyrimidinyl)sulfonamide derivatives” (J Med Chem, 2001).

One experiment has as its target T1, Endothelin receptor type B (Homo sapiens, UniProt P24530).
T1 sequence (P24530 whole entry): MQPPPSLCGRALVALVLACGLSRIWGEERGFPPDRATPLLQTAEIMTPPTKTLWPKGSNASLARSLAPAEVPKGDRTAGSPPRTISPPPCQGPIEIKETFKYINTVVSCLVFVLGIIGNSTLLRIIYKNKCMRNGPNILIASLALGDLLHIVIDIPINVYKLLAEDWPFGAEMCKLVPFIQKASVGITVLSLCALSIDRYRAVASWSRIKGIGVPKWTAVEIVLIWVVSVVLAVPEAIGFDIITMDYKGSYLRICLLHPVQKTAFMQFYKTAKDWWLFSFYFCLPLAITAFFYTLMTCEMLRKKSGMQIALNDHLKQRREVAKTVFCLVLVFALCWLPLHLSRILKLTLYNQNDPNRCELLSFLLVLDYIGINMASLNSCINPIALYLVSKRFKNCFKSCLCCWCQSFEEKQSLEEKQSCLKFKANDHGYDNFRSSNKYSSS
In words: In vitro for specific binding of [125I]ET1 to GHcell expressed in Endothelin B receptor.
Details: not given
By IC50 is commonly meant the point on the concentration scale where inhibition reaches its midpoint. As for `Cc1ccc(-c2c(NS(=O)(=O)c3ccc(C(C)(C)C)cc3)ncnc2OCCOc2ncc(Cl)cn2)cc1` [listing 1 of 2 here], the IC50 worked out at 28 nM.

In turn, `COc1cnc(OCCOc2ncnc(NS(=O)(=O)c3ccc(C(C)(C)C)cc3)c2-c2ccc(C)cc2)nc1` [listing 1 of 2 here] registered a 50% inhibitory concentration (IC50) of 240 nM.

For another experiment, the target named is T2, Endothelin-1 receptor (Sus scrofa, UniProt Q29010).
T2 sequence (Q29010 whole entry): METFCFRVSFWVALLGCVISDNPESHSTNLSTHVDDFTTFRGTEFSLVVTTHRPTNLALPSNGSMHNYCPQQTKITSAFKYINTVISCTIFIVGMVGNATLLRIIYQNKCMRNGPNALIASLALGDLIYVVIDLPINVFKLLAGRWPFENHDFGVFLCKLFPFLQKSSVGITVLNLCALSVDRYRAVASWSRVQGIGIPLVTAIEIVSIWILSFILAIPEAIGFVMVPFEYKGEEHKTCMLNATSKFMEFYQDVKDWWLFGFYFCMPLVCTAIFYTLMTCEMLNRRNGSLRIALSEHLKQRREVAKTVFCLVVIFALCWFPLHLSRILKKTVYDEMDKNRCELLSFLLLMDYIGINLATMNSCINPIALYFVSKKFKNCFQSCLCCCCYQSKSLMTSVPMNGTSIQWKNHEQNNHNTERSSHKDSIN
In words: In vitro inhibition of [125I]ET1 binding to Endothelin A receptor in porcine aortic membrane from endothelial cells. The class given is cell membranes. As to conditions: in the assay text read “with endothelium removed” for “from endothelial cells”. The essentials:
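Endothelium-free porcine aorta homogenized in 10 mM MOPS (pH 7.4) with 20% sucrose. Membranes spun 1000g 15 min, then supernatant 90000g 45 min, and resuspended in 5 mM HEPES-Tris. Incubated with 20 pM final 125I-ET-1 and graded compound concentrations in 50 mM Tris-HCl pH 7.4, 0.1% BSA, protease inhibitors, EDTA, 2 h at 25 °C. Filtered, washed, gamma-counted.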
In turn, `COc1cccc(Oc2c(NS(=O)(=O)c3ccc(C(C)(C)C)cc3)ncnc2OCCOc2ccccc2)c1` came in with a half-inhibitory concentration (IC50) of 65 nM.

As to `COc1ccc(S(=O)(=O)Nc2ncnc(OCCOc3ncc(Br)cn3)c2-c2ccc(C)cc2)cc1`, the IC50 stood at 0.76 nM.

`Cc1ccc(-c2c(NS(=O)(=O)c3ccc4ccccc4c3)ncnc2OCCOc2ncc(Br)cn2)cc1` yielded a 50% inhibitory concentration (IC50) of 1 nM.

Turning to `CSc1cnc(OCCOc2ncnc(NS(=O)(=O)c3ccc(C(C)(C)C)cc3)c2-c2ccc(C)s2)nc1`, the 50% inhibitory concentration (IC50) was determined as 0.16 nM.

Take `COc1ccccc1Oc1c(NS(=O)(=O)c2ccc(C(C)(C)C)cc2)ncnc1OCCOc1ncc(Br)cn1`: the IC50 turned out to be 0.0039 nM.

The compound `COc1ccc(S(=O)(=O)Nc2ncnc(OCCOc3ncc(Br)cn3)c2-c2ccc(C)cc2)cc1OC` gave a 50% inhibitory concentration (IC50) of 0.64 nM.

With `CSc1cnc(OCCOc2ncnc(NS(=O)(=O)c3ccc(C(C)(C)C)cc3)c2-c2ccco2)nc1`, the IC50 came to 2.9 nM.

Turning to `Cc1ccc(-c2c(NS(=O)(=O)c3ccc(C(C)(C)C)cc3)ncnc2OCCOc2ncc(Br)cn2)cc1`, the half-maximal inhibitory concentration (IC50) was < 0.001 nM.

In turn, `COc1cnc(OCCOc2ncnc(NS(=O)(=O)c3ccc(C(C)(C)C)cc3)c2-c2ccc(C)cc2)nc1` [listing 2 of 2 here] showed an IC50 of 0.0017 nM.

In turn, `COc1cccc(Oc2c(NS(=O)(=O)c3ccc(C(C)(C)C)cc3)ncnc2OCCOc2cccnn2)c1` displayed a half-maximal inhibitory concentration (IC50) of 51.4 nM.

As for `COc1cccc(Oc2c(NS(=O)(=O)c3ccc(C(C)(C)C)cc3)ncnc2OCCOc2nccc(C)n2)c1`, the IC50 came out at 39.4 nM.

With `COc1cccc(Oc2c(NS(=O)(=O)c3ccc(C(C)(C)C)cc3)ncnc2OCCOc2ccccn2)c1`, the IC50 is 8.8 nM.

As to `COc1cccc(Oc2c(NS(=O)(=O)c3ccc(C(C)(C)C)cc3)ncnc2OCCOc2ncccn2)c1`, the IC50 is 1.9 nM.

`COc1cnc(OCCOc2ncnc(NS(=O)(=O)c3ccc(C(C)(C)C)cc3)c2Oc2cccc(OC)c2)nc1` had a half-maximal inhibitory concentration (IC50) of 0.015 nM.

On to `COc1ccccc1Oc1c(NS(=O)(=O)c2ccc(C(C)(C)C)cc2)ncnc1OCCOc1ncc(SC)cn1`, for which the half-maximal inhibitory concentration (IC50) was found to be 0.37 nM.

On to `Cc1ccc(-c2c(NS(=O)(=O)c3cccs3)ncnc2OCCOc2ncc(Br)cn2)cc1`, for which the IC50 is 3.1 nM.

`COc1cccc(Oc2c(NS(=O)(=O)c3ccc(C(C)(C)C)cc3)ncnc2OCCOc2ncc(Br)cn2)c1` came in with an IC50 of 0.051 nM.

Compound `COc1cccc(Oc2c(NS(=O)(=O)c3ccc(C(C)(C)C)cc3)ncnc2OCCOc2cnc3ccccc3n2)c1` registered an IC50 of 45.4 nM.

The compound `CSc1cnc(OCCOc2ncnc(NS(=O)(=O)c3ccc(C(C)(C)C)cc3)c2-c2ccc(C(F)(F)F)cc2)nc1` displayed an IC50 of 0.0017 nM.

For `COc1cccc(Oc2c(NS(=O)(=O)c3ccc(C(C)(C)C)cc3)ncnc2OCCOc2ncc(C)cn2)c1`, the half-inhibitory concentration (IC50) was 0.86 nM.

Consider `COc1cccc(Oc2c(NS(=O)(=O)c3ccc(C(C)(C)C)cc3)ncnc2OCCOc2ncc(Cl)cn2)c1`, for which the IC50 turned out to be 0.059 nM.

`COCCOc1ncnc(NS(=O)(=O)c2ccc(C(C)(C)C)cc2)c1Oc1cccc(OC)c1` gave a half-maximal inhibitory concentration (IC50) of 92 nM.

In turn, `Cc1ccc(-c2c(NS(=O)(=O)c3ccc(C(F)(F)F)cc3)ncnc2OCCOc2ncc(Br)cn2)cc1` showed a half-inhibitory concentration (IC50) of 1.4 nM.

Consider `COc1cccc(Oc2c(NS(=O)(=O)c3ccc(C(C)(C)C)cc3)ncnc2OCCNc2ncccn2)c1`, for which the half-inhibitory concentration (IC50) is > 100 nM.

Turning to `CSc1cnc(OCCOc2ncnc(NS(=O)(=O)c3ccc(C(C)(C)C)cc3)c2-c2ccc(C(C)C)cc2)nc1`, the IC50 is 1.2 nM.

In the case of `COc1cccc(-c2c(NS(=O)(=O)c3ccc(C(C)(C)C)cc3)ncnc2OCCOc2ncc(SC)cn2)c1`, the IC50 turned out to be 0.028 nM.

Turning to `COc1ccccc1Sc1c(NS(=O)(=O)c2ccc(C(C)(C)C)cc2)ncnc1OCCOc1ncc(Br)cn1`, the 50% inhibitory concentration (IC50) came out at 0.018 nM.

Consider `Cc1ccc(-c2c(NS(=O)(=O)c3ccc(-c4ccccn4)s3)ncnc2OCCOc2ncc(Br)cn2)cc1`, for which the IC50 was 3.4 nM.

For `CSc1cnc(OCCOc2ncnc(NS(=O)(=O)c3ccc(C(C)(C)C)cc3)c2-c2ccc(C)cc2)nc1`, the IC50 was < 0.001 nM.

On to `Cc1ccc(-c2c(NS(=O)(=O)c3ccc(C(C)(C)C)cc3)ncnc2OCCOc2ncc(-c3ccco3)cn2)cc1`, for which the half-maximal inhibitory concentration (IC50) was < 0.001 nM.

As to `Cc1ccc(-c2c(NS(=O)(=O)c3ccc(I)cc3)ncnc2OCCOc2ncc(Br)cn2)cc1`, the half-maximal inhibitory concentration (IC50) is 1 nM.

On to `CSc1cnc(OCCOc2ncnc(NS(=O)(=O)c3ccc(C(C)(C)C)cc3)c2-c2ccc3ccccc3c2)nc1`, for which the half-maximal inhibitory concentration (IC50) was determined as 0.29 nM.

As to `COc1cccc(Oc2c(NS(=O)(=O)c3ccc(C(C)(C)C)cc3)ncnc2OCCOc2nccc(OC)n2)c1`, the 50% inhibitory concentration (IC50) is > 100 nM.

Compound `COc1ccc(-c2c(NS(=O)(=O)c3ccc(C(C)(C)C)cc3)ncnc2OCCOc2ncc(SC)cn2)cc1OC` returned a 50% inhibitory concentration (IC50) of 0.0085 nM.

`COc1cccc(Oc2c(NS(=O)(=O)c3ccc(C(C)(C)C)cc3)ncnc2OCCOc2nccc3ccccc23)c1`: the half-inhibitory concentration (IC50) is > 100 nM.

`Cc1ccc(-c2c(NS(=O)(=O)c3ccc(C(C)(C)C)cc3)ncnc2OCCOc2ncc(-c3ccccn3)cn2)cc1` returned a concentration for half-maximal inhibition (IC50) of 0.036 nM.

`Cc1ccc(-c2c(NS(=O)(=O)c3cccc4ccccc34)ncnc2OCCOc2ncc(Br)cn2)cc1`: the IC50 amounted to 22 nM.

The compound `Cc1ccc(-c2c(NS(=O)(=O)c3ccc(C(C)C)cc3)ncnc2OCCOc2ncc(Br)cn2)cc1` gave an IC50 of 0.16 nM.

As for `COc1cccc(Oc2c(NS(=O)(=O)c3ccc(C(C)(C)C)cc3)ncnc2OCCOCc2ccccc2)c1`, the IC50 came to 170 nM.

`Cc1ccc(-c2c(NS(=O)(=O)c3ccc(C(C)(C)C)cc3)ncnc2OCCOc2ncccn2)cc1`: the half-maximal inhibitory concentration (IC50) was 0.11 nM.

For the compound `Cc1ccc(-c2c(NS(=O)(=O)c3ccc(C(C)(C)C)cc3)ncnc2OCCOc2ncc(Cl)cn2)cc1` [listing 2 of 2 here], the IC50 was < 0.001 nM.

Regarding `CCC(C)(C)c1ccc(S(=O)(=O)Nc2ncnc(OCCOc3ncc(Br)cn3)c2-c2ccc(C)cc2)cc1`, the half-inhibitory concentration (IC50) is < 0.001 nM.

Compound `COc1cccc(Oc2c(NS(=O)(=O)c3ccc(C(C)(C)C)cc3)ncnc2OCCOc2ccncn2)c1` had a half-maximal inhibitory concentration (IC50) of 1.2 nM.

In the case of `Cc1ccc(-c2c(NS(=O)(=O)c3ccc(C(C)(C)C)cc3)ncnc2OCCO)cc1`, the IC50 is > 100 nM.

In the case of `COc1cccc(Oc2c(NS(=O)(=O)c3ccc(C(C)(C)C)cc3)ncnc2OCCOc2cnccn2)c1`, the IC50 is 24.5 nM.

`COc1ccc(-c2c(NS(=O)(=O)c3ccc(C(C)(C)C)cc3)ncnc2OCCOc2ncc(SC)cn2)cc1`: the IC50 was < 0.001 nM.

With `CSc1cnc(OCCOc2ncnc(NS(=O)(=O)c3ccc(C(C)(C)C)cc3)c2-c2ccc3c(c2)OCO3)nc1`, the half-maximal inhibitory concentration (IC50) amounted to 0.0011 nM.

Consider `COc1cccc(Oc2c(NS(=O)(=O)c3ccc(C(C)(C)C)cc3)ncnc2SCCOc2ncccn2)c1`, for which the 50% inhibitory concentration (IC50) amounted to 25.8 nM.

The compound `COc1cccc(Oc2c(NS(=O)(=O)c3ccc(C(C)(C)C)cc3)ncnc2OCCOc2ccc3ccccc3n2)c1` came in with a 50% inhibitory concentration (IC50) of 15.2 nM.

In the case of `Cc1ccc(-c2c(NS(=O)(=O)c3ccc(C(C)(C)C)cc3)ncnc2OCCOc2ncc(-c3ccsc3)cn2)cc1`, the IC50 was < 0.001 nM.

`COc1cccc(Oc2c(NS(=O)(=O)c3ccc(C(C)(C)C)cc3)ncnc2OCCOc2nccs2)c1` yielded a concentration for half-maximal inhibition (IC50) of 12 nM.

As to `CCc1ccc(-c2c(NS(=O)(=O)c3ccc(C(C)(C)C)cc3)ncnc2OCCOc2ncc(SC)cn2)cc1`, the IC50 is 0.013 nM.

The compound `Cc1ccc(-c2c(NS(=O)(=O)c3ccc(Br)cc3)ncnc2OCCOc2ncc(Br)cn2)cc1` yielded a 50% inhibitory concentration (IC50) of 2.8 nM.

With `Cc1ccc(-c2c(NS(=O)(=O)c3ccc(C(C)(C)C)cc3)ncnc2OCCOc2ncc(-c3cccs3)cn2)cc1`, the IC50 is < 0.001 nM.

With `COc1cccc(Oc2c(NS(=O)(=O)c3ccc(C(C)(C)C)cc3)ncnc2OCCCc2ncccn2)c1`, the IC50 is > 100 nM.

Consider `CSc1cnc(OCCOc2ncnc(NS(=O)(=O)c3ccc(C(C)(C)C)cc3)c2-c2ccc(Cl)cc2)nc1`, for which the IC50 is < 0.001 nM.

`CSc1cnc(OCCOc2ncnc(NS(=O)(=O)c3ccc(C(C)(C)C)cc3)c2-c2ccncc2)nc1` displayed an IC50 of 9.9 nM.

As to `COc1cccc(Oc2c(NS(=O)(=O)c3ccc(C(C)(C)C)cc3)ncnc2OCCCOc2ncc(C)cn2)c1`, the IC50 is 93.5 nM.

Regarding `CSc1cnc(OCCOc2ncnc(NS(=O)(=O)c3ccc(C(C)(C)C)cc3)c2-c2cccs2)nc1`, the 50% inhibitory concentration (IC50) came to 0.89 nM.

On to `COc1cccc(Oc2c(NCCOc3ncccn3)ncnc2NS(=O)(=O)c2ccc(C(C)(C)C)cc2)c1`, for which the IC50 was 6.2 nM.
